Measurements reported in article PMC2728397 (The Journal of Cell Biology, 2009).

B1: WT Bim: wild-type Bim protein in thymocyte lysates (protein)
chain: MAKQPSDVSSECDREGGQLQPAERPPQLRPGAPTSLQTEPQGNPDGEGDRCPHGSPQGPLAPPASPGPFATRSPLFIFVRRSSLLSRSSSGYFSFDTDRSPAPMSCDKSTQTPSPPCQAFNHYLSAMASIRQSQEEPEDLRPEIRIAQELRRIGDEFNETYTRRVFANDYREAEDHPQMVILQLLRFIFRLVWRRH

What was measured:
thymocytes (Bim level) = experiment: Bim expression in thymocytes; assay type: cell-based, mouse; settings: mutant and WT thymocytes; Western blot
Bcl-2 = experiment: Coimmunoprecipitation from thymocyte lysates, Bcl-2; assay type: binding, mouse; settings: 1% Triton X-100 buffer, pH 7.4, anti-Bim 3C5
Procedure, shortened: (§1)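 Thymocytes came from WT and Bim BH3-replacement knockin mice. Cells were lysed in 20 mM Tris pH 7.4, 135 mM NaCl, 1.5 mM MgCl2, 1 mM EGTA, 10% glycerol, 1% Triton X-100 and protease inhibitors. Bim was immunoprecipitated with rat mAb 3C5 (N-terminal epitope, all isoforms and mutants). Partners were shown by SDS-PAGE/Western blot with ECL: hamster mAb 3F11 (Bcl-2), rabbit polyclonals (Bcl-xL, Mcl-1).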

Bcl-xL = experiment: Coimmunoprecipitation from thymocyte lysates, Bcl-xL; assay type: binding, mouse; settings: 1% Triton X-100 buffer, pH 7.4, anti-Bim 3C5
Procedure, shortened: as §1

Mcl-1 = experiment: Coimmunoprecipitation from thymocyte lysates, Mcl-1; assay type: binding, mouse; settings: 1% Triton X-100 buffer, pH 7.4, anti-Bim 3C5
Procedure, shortened: as §1

Row | Molecule | Bim expression (thymocytes (Bim level)) | coimmunoprecipitation with Bcl-2 (Bcl-2) | coimmunoprecipitation with Bcl-xL (Bcl-xL) | coimmunoprecipitation with Mcl-1 (Mcl-1)
1 | C[C@H](CCC(=O)O)C[C@H](C)C[C@H](C)C(=O)/C=C(\O)[C@H](C)C[C@H](C)C/C=C/[C@@H](C)[C@@H](O)[C@@H](C)[C@@H](O)C[C@@H]1CC[C@@](C)([C@H]2CC[C@@](C)([C@@H](C)O)O2)O1 [ionomycin] | increased Bim expression comparably in both the mutant and WT thymocytes |  |  | 
2 | B1 |  | bound all of these prosurvival proteins | bound all of these prosurvival proteins | bound all of these prosurvival proteins
